Data taken from ChEMBL document CHEMBL4382197, “Discovery of QCA570 as an Exceptionally Potent and Efficacious Proteolysis Targeting Chimera (PROTAC) Degrader of the Bromodomain and Extra-Terminal (BET) Proteins Capable of Inducing Complete and Durable Tumor Regression” (J Med Chem, 2018).
Calls of active or inactive are those of the source. No cut-off for these calls is given here.

Legend:
[1] = target: T1, Protein cereblon/Bromodomain-containing protein 3/Cullin-4A (Homo sapiens) (UniProt Q15059+Q96SW2+Q13619); assay: Protac activity at cereblon/cullin 4A/BRD3 in human RS4:11 cells assessed as BRD3 degradation at 0.5 nM after 3 hrs in presence of neddylation inhibitor MLN4924 by Western blot analysis; assay type: cell-based
Summary of the method: (§1)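 RS4;11 cells were pre-treated for 2 h with DMSO, lenalidomide (10 μM), MLN4924 (1 μM) or MG-132 (20 μM). The degrader was then added at 0.5 nM for 3 h. Lysates were immunoblotted for BRD2, BRD3 and BRD4, with GAPDH as loading control.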

[2] = target: T2, Protein cereblon/Bromodomain-containing protein 2/Cullin-4A (Homo sapiens) (UniProt P25440+Q96SW2+Q13619); assay: Protac activity at cereblon/cullin 4A/BRD2 in human MV4-11 cells assessed as BRD2 degradation at 30 to 100 pM after 3 hrs by Western blot analysis; assay type: cell-based
[3] = target: T2, Protein cereblon/Bromodomain-containing protein 2/Cullin-4A (Homo sapiens); assay: Protac activity at cereblon/cullin 4A/BRD2 in human RS4:11 cells assessed as BRD2 degradation at 0.5 nM after 3 hrs by Western blot analysis; assay type: cell-based
[4] = target: T3, Protein cereblon/Bromodomain-containing protein 4/Cullin-4A (Homo sapiens) (UniProt O60885+Q96SW2+Q13619); assay: Protac activity at cereblon/cullin 4A/BRD4 in human RS4:11 cells assessed as BRD4 degradation at 10 pM after 3 hrs by Western blot analysis; assay type: cell-based
[5] = Drug uptake in lungs of SCID mouse xenografted with human RS4:11 cells at 5 mg/kg, iv measured at 6 hrs by LC-MS/MS analysis; assay type: ADME, organism-based, Lung; conditions: in vivo, BLD = below limit of detection
Summary of the method: (§2)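 Female SCID mice with RS4;11 tumors received a single 5 mg/kg intravenous dose in 20% PCP/80% PBS. Plasma (heparin) and tissues were taken at 1, 3 and 6 h, one mouse per time point in duplicate. Plasma was precipitated with acetonitrile containing internal standard. Tissues were homogenized 5:1 in 20% acetonitrile. Quantified by LC-MS/MS against spiked plasma standards (2–2000 ng/mL); values in ng/ml or ng/g.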

Mus musculus [6] = assay: In vivo Protac activity at cereblon/cullin/BRD4 in tumor of human RS4:11 cells xenografted in SCID mouse assessed as reduction in BRD4 protein expression at 1 to 5 mg/kg, iv administered as single dose and measured at 24 hrs post dose by Western blot analysis; assay type: functional, organism-based
Summary of the method: (§3)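 SCID mice bearing subcutaneous RS4;11 tumors were given a single intravenous dose of 1 or 5 mg/kg. Tumors were harvested at 1, 6 and 24 h, two mice per time point. Tissue was ground in liquid nitrogen and lysed in CST buffer with protease inhibitors. 20 µg lysate per lane was probed for BRD2, BRD3, BRD4, c-Myc and cleaved PARP, with GAPDH as loading control.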

[7] = Drug uptake in plasma of SCID mouse xenografted with human RS4:11 cells at 5 mg/kg, iv measured at 6 hrs by LC-MS/MS analysis; assay type: ADME, organism-based; conditions: in vivo, BLD = below limit of detection; summary of the method: as §2
[8] = target: T2, Protein cereblon/Bromodomain-containing protein 2/Cullin-4A (Homo sapiens); assay: Protac activity at cereblon/cullin 4A/BRD2 in human RS4:11 cells assessed as BRD2 degradation at 0.5 nM after 3 hrs in presence of neddylation inhibitor MLN4924 by Western blot analysis; assay type: cell-based; summary of the method: as §1
RS4-11 [9] = assay: Growth inhibition of human RS4:11 cells after 96 hrs by CCK8 assay; assay type: functional, cell-based; conditions: RS4-11, 96 h
RS4-11 [10] = assay: Antitumor activity against human RS4:11 cells xenografted in SCID mouse assessed as induction of apoptosis by measuring PARP cleavage at 1 to 5 mg/kg, iv administered as single dose and measured at 1 to 24 hrs post dose by Western blot analysis; assay type: functional, organism-based; summary of the method: as §3
MV4-11 [11] = assay: Induction of apoptosis in human MV4-11 cells at 0.1 to 10 uM after 48 hrs by Annexin V/propidium iodine-double staining-based flow cytometry; assay type: functional, cell-based
[12] = target: T3, Protein cereblon/Bromodomain-containing protein 4/Cullin-4A (Homo sapiens); assay: Protac activity at cereblon/cullin 4A/BRD4 in human RS4:11 cells assessed as BRD4 degradation at 0.5 nM after 3 hrs by Western blot analysis; assay type: cell-based
MV4-11 [13] = assay: Induction of apoptosis in human MV4-11 cells at 1 nM after 24 hrs by Annexin V/propidium iodine-double staining-based flow cytometry relative to control; assay type: functional
Summary of the method: (§4)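 Leukemia cells were treated for 24 h or 48 h at the indicated concentrations. They were then collected, washed in cold PBS and stained with Annexin V and propidium iodide. Apoptotic fraction was measured by flow cytometry.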

[14] = target: Protein cereblon/Eukaryotic peptide chain release factor GTP-binding subunit ERF3A/Cullin-4A (Homo sapiens) (UniProt Q96SW2+Q13619+P15170); assay: Induction of Cereblon/Cullin 4A-mediated-GSPT1 degradation in human MV4-11 cells at 0.01 to 10 nM after 3 hrs by Western blot analysis; assay type: cell-based
[15] = Drug uptake in intestine of SCID mouse xenografted with human RS4:11 cells at 5 mg/kg, iv measured at 6 hrs by LC-MS/MS analysis; assay type: ADME, organism-based; conditions: in vivo, BLD = below limit of detection; summary of the method: as §2
Mus musculus [16] = assay: In vivo Protac activity at cereblon/cullin/BRD2 in tumor of human RS4:11 cells xenografted in SCID mouse assessed as reduction in BRD2 protein expression at 1 to 5 mg/kg, iv administered as single dose and measured at 1 to 6 hrs by Western blot analysis; assay type: functional, organism-based; summary of the method: as §3
RS4-11 [17] = assay: Induction of apoptosis in human RS4:11 cells at 0.3 to 10 nM after 24 hrs by Annexin V/propidium iodine-double staining-based flow cytometry relative to control; assay type: functional; summary of the method: as §4
MV4-11 [18] = assay: Induction apoptosis in human MV4-11 cells assessed as caspase-3 activation at 0.3 nM after 24 hrs by Western blot analysis; assay type: functional, cell-based
Summary of the method: (§5)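 Cells (1.5–2×10^6/well) were treated for 24 h, washed in cold PBS and lysed in RIPA with protease inhibitors. 20 µg lysate was run on 4–20% or 4–12% gels and transferred to PVDF. Blots were probed for cleaved PARP and cleaved caspase 3, with GAPDH as loading control. Detection by ECL.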

[19] = target: T3, Protein cereblon/Bromodomain-containing protein 4/Cullin-4A (Homo sapiens); assay: Protac activity at cereblon/cullin 4A/BRD4 in human RS4:11 cells assessed as BRD4 degradation at 0.5 nM after 3 hrs in presence of proteasome inhibitor MG132 by Western blot analysis; assay type: cell-based; summary of the method: as §1
[20] = target: T1, Protein cereblon/Bromodomain-containing protein 3/Cullin-4A (Homo sapiens); assay: Protac activity at cereblon/cullin 4A/BRD3 in human RS4:11 cells assessed as BRD3 degradation at 0.5 nM after 3 hrs by Western blot analysis; assay type: cell-based
RS4-11 [21] = assay: Induction apoptosis in human RS4:11 cells assessed as caspase-3 activation at 0.3 nM after 24 hrs by Western blot analysis; assay type: functional, cell-based; summary of the method: as §5
[22] = target: T1, Protein cereblon/Bromodomain-containing protein 3/Cullin-4A (Homo sapiens); assay: Protac activity at cereblon/cullin 4A/BRD3 in human RS4:11 cells assessed as BRD3 degradation at 10 pM after 3 hrs by Western blot analysis; assay type: cell-based
RS4-11 [23] = assay: Antitumor activity against human RS4:11 cells xenografted in SCID mouse assessed tumor growth inhibition at 5 mg/kg, iv administered weekly; assay type: functional, organism-based
Summary of the method: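 RS4;11 xenografts: 5×10^6 cells in 50% Matrigel injected subcutaneously on the dorsal side of SCID mice, one tumor per mouse. Randomized to treatment or vehicle at ~100 mm3. Intravenous dosing on several schedules, including 3 times per week for 3 weeks and weekly. Volume = L × W2/2; body weight tracked.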

T2 sequence (P25440 whole entry, looked up): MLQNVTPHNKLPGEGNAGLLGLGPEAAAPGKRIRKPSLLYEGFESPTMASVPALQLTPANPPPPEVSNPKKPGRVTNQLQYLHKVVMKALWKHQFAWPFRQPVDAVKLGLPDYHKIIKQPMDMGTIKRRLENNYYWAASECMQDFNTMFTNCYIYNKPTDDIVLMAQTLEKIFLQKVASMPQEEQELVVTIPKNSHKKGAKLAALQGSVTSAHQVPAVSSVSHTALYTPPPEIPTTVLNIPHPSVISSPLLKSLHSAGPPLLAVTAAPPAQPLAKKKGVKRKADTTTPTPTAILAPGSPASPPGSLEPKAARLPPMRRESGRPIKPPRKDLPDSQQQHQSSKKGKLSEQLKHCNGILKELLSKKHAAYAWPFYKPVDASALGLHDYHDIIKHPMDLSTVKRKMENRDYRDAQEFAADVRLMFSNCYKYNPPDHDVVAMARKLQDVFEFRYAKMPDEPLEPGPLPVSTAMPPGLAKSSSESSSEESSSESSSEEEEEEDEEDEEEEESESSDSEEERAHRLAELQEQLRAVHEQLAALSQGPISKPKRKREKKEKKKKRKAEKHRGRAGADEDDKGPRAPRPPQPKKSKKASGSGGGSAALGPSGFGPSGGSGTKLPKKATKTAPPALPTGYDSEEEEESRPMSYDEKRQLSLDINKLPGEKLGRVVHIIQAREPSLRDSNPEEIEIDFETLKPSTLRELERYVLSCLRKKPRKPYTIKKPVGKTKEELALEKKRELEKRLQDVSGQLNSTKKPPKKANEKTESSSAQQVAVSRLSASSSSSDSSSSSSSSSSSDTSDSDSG
T2 sequence (Q13619 whole entry, looked up): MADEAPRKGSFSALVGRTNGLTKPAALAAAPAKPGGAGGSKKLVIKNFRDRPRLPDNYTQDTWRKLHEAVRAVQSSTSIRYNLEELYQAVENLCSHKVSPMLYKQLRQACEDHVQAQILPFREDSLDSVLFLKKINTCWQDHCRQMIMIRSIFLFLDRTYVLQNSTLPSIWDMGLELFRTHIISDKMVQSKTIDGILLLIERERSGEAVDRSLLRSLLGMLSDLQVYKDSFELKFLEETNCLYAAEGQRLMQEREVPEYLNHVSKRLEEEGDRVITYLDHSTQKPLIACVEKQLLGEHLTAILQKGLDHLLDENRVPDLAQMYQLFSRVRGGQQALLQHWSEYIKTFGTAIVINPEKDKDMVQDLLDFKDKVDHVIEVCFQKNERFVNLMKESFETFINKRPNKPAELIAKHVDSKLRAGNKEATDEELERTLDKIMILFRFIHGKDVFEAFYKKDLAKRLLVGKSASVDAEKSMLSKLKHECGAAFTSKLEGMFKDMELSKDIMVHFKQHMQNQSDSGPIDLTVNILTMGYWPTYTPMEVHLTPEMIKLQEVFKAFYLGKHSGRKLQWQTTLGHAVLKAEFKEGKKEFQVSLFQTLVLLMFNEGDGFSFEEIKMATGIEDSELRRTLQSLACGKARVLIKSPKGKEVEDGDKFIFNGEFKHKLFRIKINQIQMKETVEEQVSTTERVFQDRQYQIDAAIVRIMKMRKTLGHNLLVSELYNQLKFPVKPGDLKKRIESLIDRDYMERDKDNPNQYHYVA
T2 sequence (Q96SW2 whole entry, looked up): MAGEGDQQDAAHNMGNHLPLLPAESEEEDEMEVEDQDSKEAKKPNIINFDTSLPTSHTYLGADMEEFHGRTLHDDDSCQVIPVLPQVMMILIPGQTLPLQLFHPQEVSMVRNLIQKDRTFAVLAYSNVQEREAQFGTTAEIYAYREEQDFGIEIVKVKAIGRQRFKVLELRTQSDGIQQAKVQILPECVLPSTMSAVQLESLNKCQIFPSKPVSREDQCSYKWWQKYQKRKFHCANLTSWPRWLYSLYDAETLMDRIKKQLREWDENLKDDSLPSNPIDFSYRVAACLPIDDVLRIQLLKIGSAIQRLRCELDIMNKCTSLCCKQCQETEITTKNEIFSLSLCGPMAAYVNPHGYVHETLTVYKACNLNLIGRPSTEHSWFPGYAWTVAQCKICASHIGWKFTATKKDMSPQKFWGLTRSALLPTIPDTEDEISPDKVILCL
T1 sequence (Q13619 whole entry, looked up): as the sequence (Q13619 whole entry, looked up) above
T1 sequence (Q15059 whole entry, looked up): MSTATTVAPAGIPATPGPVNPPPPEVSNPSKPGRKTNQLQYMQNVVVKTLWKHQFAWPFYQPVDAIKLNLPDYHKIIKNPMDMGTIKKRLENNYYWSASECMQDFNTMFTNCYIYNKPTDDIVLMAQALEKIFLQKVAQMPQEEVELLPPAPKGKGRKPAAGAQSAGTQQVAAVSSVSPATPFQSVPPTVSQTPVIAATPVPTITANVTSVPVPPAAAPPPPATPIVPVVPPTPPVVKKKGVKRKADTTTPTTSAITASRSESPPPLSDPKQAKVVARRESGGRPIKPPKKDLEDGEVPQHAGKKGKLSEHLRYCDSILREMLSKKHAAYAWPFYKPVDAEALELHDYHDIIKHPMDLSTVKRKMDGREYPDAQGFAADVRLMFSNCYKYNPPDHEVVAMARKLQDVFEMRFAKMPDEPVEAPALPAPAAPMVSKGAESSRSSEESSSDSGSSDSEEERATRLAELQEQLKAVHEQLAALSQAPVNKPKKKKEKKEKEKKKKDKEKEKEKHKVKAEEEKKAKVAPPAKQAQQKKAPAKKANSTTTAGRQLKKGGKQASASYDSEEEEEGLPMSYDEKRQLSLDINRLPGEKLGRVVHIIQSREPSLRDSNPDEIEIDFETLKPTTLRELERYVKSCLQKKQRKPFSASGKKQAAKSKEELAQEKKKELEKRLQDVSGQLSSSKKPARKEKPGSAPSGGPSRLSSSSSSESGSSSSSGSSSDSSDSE
T1 sequence (Q96SW2 whole entry, looked up): as the sequence (Q96SW2 whole entry, looked up) above
Protein cereblon/Eukaryotic peptide chain release factor GTP-binding subunit ERF3A/Cullin-4A (Homo sapiens), sequence (P15170 whole entry, looked up): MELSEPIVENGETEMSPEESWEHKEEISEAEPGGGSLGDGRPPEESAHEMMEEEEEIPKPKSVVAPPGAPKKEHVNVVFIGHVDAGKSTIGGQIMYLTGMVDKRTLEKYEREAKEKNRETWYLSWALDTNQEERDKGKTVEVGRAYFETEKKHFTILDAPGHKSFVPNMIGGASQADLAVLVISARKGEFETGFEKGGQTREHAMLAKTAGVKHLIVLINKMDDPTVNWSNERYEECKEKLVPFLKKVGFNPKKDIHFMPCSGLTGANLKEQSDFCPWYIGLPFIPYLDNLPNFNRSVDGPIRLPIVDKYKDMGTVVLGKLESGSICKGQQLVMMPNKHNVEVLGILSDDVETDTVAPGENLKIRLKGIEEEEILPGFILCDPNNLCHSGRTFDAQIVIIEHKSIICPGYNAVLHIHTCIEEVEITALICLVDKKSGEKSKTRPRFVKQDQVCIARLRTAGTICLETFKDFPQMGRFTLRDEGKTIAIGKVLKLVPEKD
Protein cereblon/Eukaryotic peptide chain release factor GTP-binding subunit ERF3A/Cullin-4A (Homo sapiens), sequence (Q13619 whole entry, looked up): as the sequence (Q13619 whole entry, looked up) above
Protein cereblon/Eukaryotic peptide chain release factor GTP-binding subunit ERF3A/Cullin-4A (Homo sapiens), sequence (Q96SW2 whole entry, looked up): as the sequence (Q96SW2 whole entry, looked up) above

Cc1nnc2n1Cc1sc(C#Cc3cnn(CCCC#Cc4cccc5c4CN(C4CCC(=O)NC4=O)C5=O)c3)c(Cc3ccccc3)c1OC2 (stereo not drawn)
Activity [1]: inactive
Activity [2]: Active
Activity [3]: Active
Activity [4]: Active
Drug uptake [5]: Bld
Activity (Mus musculus [6]): Active
Cp [7]: Bld
Activity [8]: inactive
IC50 (RS4-11 [9]): 0.032 nM
Activity (RS4-11 [10]): Active
Activity (MV4-11 [11]): Active
Activity [12]: Active
Activity (MV4-11 [13]): >60%
Activity [14]: inactive
Drug uptake [15]: Bld
Activity (Mus musculus [16]): Active
Activity (RS4-11 [17]): 15 - 30%
Activity (MV4-11 [18]): Active
Activity [19]: inactive
Activity [20]: Active
Activity (RS4-11 [21]): inactive
Activity [22]: Active
TGI (RS4-11 [23]): Active
